From ChEMBL document CHEMBL4049443, “Discovery of 2-[[2-Ethyl-6-[4-[2-(3-hydroxyazetidin-1-yl)-2-oxoethyl]piperazin-1-yl]-8-methylimidazo[1,2-a]pyridin-3-yl]methylamino]-4-(4-fluorophenyl)thiazole-5-carbonitrile (GLPG1690), a First-in-Class Autotaxin Inhibitor Undergoing Clinical Evaluation for the Treatment of Idiopathic Pulmonary …” (J Med Chem, 2017)
The source made the active and inactive calls. The calls are words filed in the database; no cut-off is given here.

Assays:
[1] = Oral bioavailability in rat at 5 mg/kg; type: ADME, organism-based; settings: in vivo
Mus musculus [2] = experiment: Dose normalized AUC (0 to 24 hrs) in C57BL/6Rj mouse at 30 mg/kg administered as single dose via oral gavage by LC-MS/MS analysis; type: ADME, organism-based; settings: in vivo
Outline: (§1)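 Female C57BL/6Rj mice, 4−5 weeks old, fasted, given one oral gavage in PEG 200/MC 0.5% (25/75 v/v) at 0.3, 1 or 3 mg/mL. Intracardiac blood under isoflurane at 1, 3, 6 and 24 h into Li-heparin; n = 3 per time point. Methanol precipitation, LC−MS/MS against an eight-level calibration curve (LLOQ 4 ng/mL).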

[3] = Cmax in C57BL/6Rj mouse at 10 mg/kg administered as single dose via oral gavage up to 24 hrs by LC-MS/MS analysis; type: ADME, organism-based; parameters: dose 10 mg/kg, route oral; settings: in vivo; outline: as §1
Autotaxin = Autotaxin (Rattus norvegicus, UniProt Q64610); experiment: Inhibition of ATX in rat plasma assessed as reduction in LPA 18:2 production after 2 hrs by LC-MS/MS analysis
[4] = AUC (0 to 24 hrs) in C57BL/6Rj mouse at 10 mg/kg administered as single dose via oral gavage by LC-MS/MS analysis; type: ADME, organism-based; parameters: dose 10 mg/kg, time < 24 hr, route oral; settings: in vivo; outline: as §1
Mus musculus [5] = experiment: In vivo inhibition of ATX in C57BL/6Rj mouse assessed as time for maximum reduction in LPA 18:2 at 3 mg/kg administered as single dose via oral gavage by LC-MS/MS analysis; type: functional
Outline: (§2)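 Same single-gavage mouse study (female C57BL/6Rj, PEG 200/MC 0.5% vehicle, n = 3, bled predose and at 1, 3, 6, 24 h); vehicle control group. Plasma (10 μL) precipitated with methanol containing LPA 17:0 internal standard. LPA 18:2 read by LC−MS/MS as peak-area ratio to LPA 17:0. % reduction = 100 − (LPA at time t / mean vehicle LPA at time t × 100).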

Mus musculus [6] = experiment: In vivo inhibition of ATX in C57BL/6Rj mouse assessed as reduction in LPA 18:2 level in plasma at 30 mg/kg administered as single dose via oral gavage by LC-MS/MS analysis; type: functional; outline: as §2
Mus musculus [7] = experiment: Anti-fibrotic activity in BML-induced pulmonary fibrosis C57BL/6 mouse model assessed as reduction in fibrosis with damage of pulmonary structure at 10 to 30 mg/kg, po administered bid with 7.5 hrs interval between 2 doses for 21 days relative to control; type: functional, organism-based
Outline: (§3)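 Male C57Bl/6 mice, 11 weeks at delivery, anesthetized and given intranasal bleomycin 30 μg/50 μL; PBS controls. Oral dosing twice daily, 7.5 h apart, 10 mL/kg, from challenge day for 21 days: test agent in PEG 200/0.5% MC, pirfenidone in 0.5% CMC, vehicle controls; 14−24 mice per group. Lungs stained by Mallory method, scored 1–5 (Matsuse-modified Ashcroft) as mean of 10 low-power fields; group median, Mann−Whitney.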

[8] = Protein binding to human plasma; type: ADME, cell-free; settings: read-out: PPB
[9] = Tmax in C57BL/6Rj mouse at 30 mg/kg administered as single dose via oral gavage up to 24 hrs by LC-MS/MS analysis; type: ADME, organism-based; settings: in vivo
Outline: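 Female C57BL/6Rj mice, 4−5 weeks old, given one oral gavage in PEG 200/MC 0.5% (25/75, v/v) at 3 mg/mL; fasted. Intracardiac blood under isoflurane at 1, 3, 6 and 24 h, Li-heparin. Methanol precipitation, LC−MS/MS against eight-level calibration, LLOQ 4 ng/mL. Plasma levels averaged over three mice; noncompartmental analysis for tmax.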

[10] = Apparent elimination half life in C57BL/6Rj mouse at 3 mg/kg administered as single dose via oral gavage up to 24 hrs by LC-MS/MS analysis; type: ADME, organism-based; settings: in vivo, read-out: betat1/2(app) (converted); outline: as §1
Mus musculus [11] = experiment: Anti-fibrotic activity in BML-induced pulmonary fibrosis C57BL/6 mouse model assessed as lung weight at 10 to 30 mg/kg, po administered bid with 7.5 hrs interval between 2 doses for 21 days relative to control; type: functional, organism-based
Mus musculus [12] = experiment: Anti-fibrotic activity in BML-induced pulmonary fibrosis C57BL/6 mouse model assessed as reduction in fibrotic thickening of aveolar/bronchial walls at 10 to 30 mg/kg, po administered bid with 7.5 hrs interval between 2 doses for 21 days relative to control; type: functional, organism-based; outline: as §3
[13] = Tmax in C57BL/6Rj mouse at 3 mg/kg administered as single dose via oral gavage up to 24 hrs by LC-MS/MS analysis; type: ADME, organism-based; settings: in vivo; outline: as §1
[14] = Plasma concentration in C57BL/6Rj mouse at 30 mg/kg administered as single dose via oral gavage after 24 hrs by LC-MS/MS analysis; type: ADME, organism-based; outline: as §1
[15] = AUC (0 to 24 hrs) in C57BL/6Rj mouse at 30 mg/kg administered as single dose via oral gavage by LC-MS/MS analysis; type: ADME, organism-based; parameters: dose 30 mg/kg, time < 24 hr, route oral; settings: in vivo; outline: as §1
[16] = AUC (0 to 24 hrs) in C57BL/6Rj mouse at 3 mg/kg administered as single dose via oral gavage by LC-MS/MS analysis; type: ADME, organism-based; parameters: time < 24 hr, dose 3 mg/kg, route oral; settings: in vivo; outline: as §1
[17] = Cmax in C57BL/6Rj mouse at 30 mg/kg administered as single dose via oral gavage up to 24 hrs by LC-MS/MS analysis; type: ADME, organism-based; parameters: dose 30 mg/kg, route oral; settings: in vivo; outline: as §1
[18] = Oral bioavailability in dog at 1 mg/kg; type: ADME, organism-based, Canis lupus familiaris; settings: in vivo
Outline: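 Dog: from 1 mg/kg oral and intravenous doses. Clearance taken from the intravenous arm.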

Mus musculus [19] = experiment: Dose normalized Cmax in C57BL/6Rj mouse at 10 mg/kg administered as single dose via oral gavage up to 24 hrs by LC-MS/MS analysis; type: ADME, organism-based; settings: in vivo; outline: as §1
Mus musculus [20] = experiment: In vivo inhibition of ATX in C57BL/6Rj mouse assessed as reduction in LPA 18:2 level in plasma at 10 mg/kg administered as single dose via oral gavage by LC-MS/MS analysis; type: functional; outline: as §2
[21] = Cmax in C57BL/6Rj mouse at 3 mg/kg administered as single dose via oral gavage up to 24 hrs by LC-MS/MS analysis; type: ADME, organism-based; parameters: dose 3 mg/kg, route oral; settings: in vivo; outline: as §1
Mus musculus [22] = experiment: Dose normalized Cmax in C57BL/6Rj mouse at 3 mg/kg administered as single dose via oral gavage up to 24 hrs by LC-MS/MS analysis; type: ADME, organism-based; settings: in vivo; outline: as §1

Structure (SMILES): CCc1nc2c(C)cc(N3CCN(CC(=O)N4CC(O)C4)CC3)cn2c1N(C)c1nc(-c2ccc(F)cc2)c(C#N)s1 [ZIRITAXESTAT]
- bioavailability [1]: 37%
- AUC/dose (Mus musculus [2]): 3374 ng·h/mL/mg/kg
- Cmax [3]: 4360 ng/mL
- IC50 (Autotaxin): 542 nM
- AUC(0-t) at 24 h [4]: 20800 ng·h/mL
- Time (Mus musculus [5]): 3 h
- inhibition in vivo at 30 mg/kg (Mus musculus [6]): 95.2%
- Activity (Mus musculus [7]): Active
- fraction unbound [8]: < 0.01
- Tmax [9]: 1 h
- half-life [10]: 2.21 h
- Activity (Mus musculus [11]): Active
- Activity (Mus musculus [12]): Active
- Tmax [13]: 3 h
- concentration at 24 h [14]: 295 ng/mL
- AUC(0-t) at 24 h [15]: 101000 ng·h/mL
- AUC(0-t) at 24 h [16]: 5550 ng·h/mL
- Cmax [17]: 21400 ng/mL
- bioavailability [18]: 63%
- Cmax/dose (Mus musculus [19]): 436 ng/mL/(mg/kg)
- inhibition in vivo at 10 mg/kg (Mus musculus [20]): 90.9%
- Cmax [21]: 1080 ng/mL
- Cmax/dose (Mus musculus [22]): 358 ng/mL/(mg/kg)
